Here are results for 26 molecules from ChEMBL document CHEMBL1123300 (J Med Chem, 1986).

Non-standard residues stand in square brackets, D forms with d. Residues, ends and D or L forms follow the SMILES beside them. *: point of attachment. Ala(1-Adamantyl) = N[C@@H](CC12CC3CC(CC(C3)C1)C2)C(=O)O; Sta = CC(C)C[C@H](N)[C@@H](O)CC(=O)O; Adoc = O=C(OC12CC3CC(CC(C3)C1)C2)*; NMeF = CN[C@@H](Cc1ccccc1)C(=O)O; X1 = CC(C)(C)OC(=O)NCCS(=O)(=O)*; αMeF = C[C@](N)(Cc1ccccc1)C(=O)O; Phg = N[C@H](C(=O)O)c1ccccc1; Isovaleryl = CC(C)CC(=O)*; Nle = CCCC[C@H](N)C(=O)O; Nva = CCC[C@H](N)C(=O)O; Cbz = O=C(OCc1ccccc1)*; Boc = CC(C)(C)OC(=O)*; Moc = COC(=O)* Bounds are passed on as bounds.

A word on the IC50: it is the concentration at which inhibition is half-maximal.

Assay [1] deals with T1, Renin (Homo sapiens, UniProt P00797).
T1 sequence (P00797 whole entry): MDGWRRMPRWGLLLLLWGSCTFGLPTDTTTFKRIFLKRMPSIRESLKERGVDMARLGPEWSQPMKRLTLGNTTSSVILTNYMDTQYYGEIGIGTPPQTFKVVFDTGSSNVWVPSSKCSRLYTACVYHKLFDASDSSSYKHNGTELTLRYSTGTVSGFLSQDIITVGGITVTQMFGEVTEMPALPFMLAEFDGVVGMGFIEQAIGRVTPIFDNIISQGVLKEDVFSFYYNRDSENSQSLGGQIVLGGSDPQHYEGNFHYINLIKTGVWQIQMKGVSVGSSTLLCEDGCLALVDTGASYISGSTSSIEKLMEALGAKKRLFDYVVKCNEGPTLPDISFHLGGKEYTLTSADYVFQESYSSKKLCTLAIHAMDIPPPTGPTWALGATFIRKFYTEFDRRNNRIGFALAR
Briefly: In vitro inhibitory activity against human plasma renin. The format is cell-free.

Assay [2] deals with T1, Renin. Description: In vitro inhibitory activity against monkey plasma renin. The format is cell-free, Cercopithecidae. As to conditions: target entry is the homologue from another species.
For assay [3], the target named is T1, Renin. Description: In vitro inhibitory activity against dog plasma renin. Type of assay: cell-free, Canis lupus familiaris. As to conditions: target entry is the homologue from another species.
Assay [4] concerns the target T2, Renin (Rattus norvegicus, UniProt P08424).
T2 sequence (P08424 whole entry): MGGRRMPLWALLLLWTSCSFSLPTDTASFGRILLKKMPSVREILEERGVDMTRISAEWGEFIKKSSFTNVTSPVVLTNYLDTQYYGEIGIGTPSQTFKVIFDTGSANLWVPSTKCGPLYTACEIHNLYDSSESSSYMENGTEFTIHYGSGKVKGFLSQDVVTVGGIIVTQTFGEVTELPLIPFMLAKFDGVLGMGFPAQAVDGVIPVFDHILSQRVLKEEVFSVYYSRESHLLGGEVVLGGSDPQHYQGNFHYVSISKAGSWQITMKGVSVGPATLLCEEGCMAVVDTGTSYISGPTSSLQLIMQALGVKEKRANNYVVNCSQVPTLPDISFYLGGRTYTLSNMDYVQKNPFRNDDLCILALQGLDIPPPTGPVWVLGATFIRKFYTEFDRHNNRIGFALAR
Description: In vitro inhibitory activity against rat plasma renin. The format is cell-free.

Assay [5] has as its target T1, Renin. Description: In vitro inhibitory activity against man (human) plasma renin. Type of assay: cell-free.
For assay [6], the target named is T1, Renin. Briefly: In vitro inhibitory activity against monkey (Callithrix jacchus) plasma renin. As to conditions: target entry is the homologue from another species. The format is cell-free. The essentials: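 Pooled plasma from animals whose plasma renin activity was stimulated with furosemide, incubated at 37 °C in pH 7.4 phosphate buffer with phenylmethanesulfonyl fluoride as angiotensinase inhibitor and increasing inhibitor concentrations. Angiotensin I generated was measured by RIA (Haber method). IC50 came from nonlinear logit vs log-concentration regression over five to seven concentrations.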

Assay [7] has as its target T1, Renin. Description: Inhibition of monkey plasma renin activity. The format is cell-free, Cercopithecidae. The settings on record: target entry is the homologue from another species.
Assay [8] has as its target T2, Renin. Description: Inhibition of rat plasma renin activity.
The target in assay [9] is T1, Renin. Briefly: Inhibition of man plasma renin activity. Type of assay: cell-free.
The target in assay [10] is T1, Renin. Description: Inhibition of dog plasma renin activity. The format is cell-free, Canis lupus familiaris. As to conditions: target entry is the homologue from another species.

As for `COC(=O)C[C@H](O)[C@H](CC(C)C)NC(=O)[C@H](C)NC(=O)C[C@H](O)[C@H](CC(C)C)NC(=O)[C@H](Cc1ccccc1)NC(=O)[C@H](Cc1ccccc1)NC(=O)OC(C)(C)C`, the IC50 against Renin [1] amounted to 190 nM; at Renin [2] it was 130 nM; on Renin [3] it was 76 nM; at Renin [4], 190 nM.
For `CCC[C@H](N[C@@H](CC(C)C)[C@@H](O)CC(=O)N[C@@H](C)C(=O)N[C@@H](CC(C)C)[C@@H](O)CC(=O)OC)C(=O)N[C@@H](Cc1ccccc1)C(=O)NC(=O)CC(C)C`, the IC50 against Renin [1] was found to be 42 nM; at Renin [5], 42 nM; against Renin [6], 30 nM; against Renin [3] it was 58 nM; on Renin [4], 880 nM.
Regarding `COC(=O)CC(O)[C@H](CC(C)C)NC(=O)[C@H](C)NC(=O)CC(O)[C@H](CC(C)C)NC(=O)[C@@H](Cc1ccccc1)NC(=O)[C@H](Cc1ccccc1)NC(=O)OCc1ccccc1` (stereo not given in full), the IC50 against Renin [1] was above 10000 nM.
Molecule `COC(=O)CC(O)[C@H](CC(C)C)NC(=O)[C@H](C)NC(=O)CC(O)[C@H](CC(C)C)NC(=O)[C@H](Cc1ccccc1)NC(=O)[C@@H](Cc1ccccc1)NC(=O)OC(C)(C)C` (stereo not given in full) registered an IC50 on Renin [1] above 10000 nM.
The same measure, in the same setting: the value for `COC(=O)CC(O)[C@H](CC(C)C)NC(=O)[C@H](C)NC(=O)CC(O)[C@H](CC(C)C)NC(=O)CNC(=O)[C@H](Cc1ccccc1)NC(=O)CC(C)C` (stereo not given in full) was 4700 nM; that for `COC(=O)CC(O)[C@H](CC(C)C)NC(=O)[C@H](C)NC(=O)CC(O)[C@H](CC(C)C)NC(=O)[C@@H](NS(=O)(=O)CCNC(=O)OCc1ccccc1)C(C)C` (stereo not given in full) was above 10000 nM; that for `COC(=O)CC(O)[C@H](CC(C)C)NC(=O)[C@H](C)NC(=O)CC(O)[C@H](CC(C)C)NC(=O)CCCNC(=O)[C@H](Cc1ccccc1)NC(=O)CC(C)C` (stereo not given in full) was 200 nM.
On the same count and under the same terms, the value for `COC(=O)C[C@H](O)[C@H](CC(C)C)NC(=O)[C@H](C)NC(=O)C[C@H](O)[C@H](CC(C)C)NC(=O)[C@H](Cc1ccccc1)NC(=O)[C@H](Cc1ccccc1)NC(C)=O` (Ac-FF[Sta]A[Sta]-OMe) was 1400 nM; that for `COC(=O)C[C@H](O)[C@H](CC(C)C)NC(=O)[C@H](C)NC(=O)C[C@H](O)[C@H](CC(C)C)NC(=O)[C@H](Cc1ccccc1)NC(=O)[C@H](Cc1ccccc1)NC(=O)OC12CC3CC(CC(C3)C1)C2` (Adoc-FF[Sta]A[Sta]-OMe) was 3000 nM.
Still for that read-out and setting: the value for `CCCC[C@H](NC(=O)[C@H](Cc1ccccc1)NC(=O)OC(C)(C)C)C(=O)N[C@@H](CC(C)C)[C@@H](O)CC(=O)N[C@@H](C)C(=O)N[C@@H](CC(C)C)[C@@H](O)CC(=O)O` (Boc-F[Nle][Sta]A[Sta]-OH) was 30 nM.
On Renin [1], `CCC[C@H](NC(=O)[C@H](Cc1ccccc1)NC(=O)OC(C)(C)C)C(=O)N[C@@H](CC(C)C)[C@@H](O)CC(=O)N[C@@H](C)C(=O)N[C@@H](CC(C)C)[C@@H](O)CC(=O)OC` (Boc-F[Nva][Sta]A[Sta]-OMe) yielded an IC50 of 51 nM.
As for `COC(=O)C[C@H](O)[C@H](CC(C)C)NC(=O)[C@H](C)NC(=O)C[C@H](O)[C@H](CC(C)C)NC(=O)[C@H](Cc1c[nH]cn1)NC(=O)[C@H](Cc1c[nH]c2ccccc12)NC(=O)OC(C)(C)C` (Boc-WH[Sta]A[Sta]-OMe), the IC50 was found to be 140 nM on Renin [1], 110 nM on Renin [7], 1300 nM against Renin [8] and 140 nM at Renin [9].
For the molecule `COC(=O)C[C@H](O)[C@H](CC(C)C)NC(=O)[C@H](C)NC(=O)C[C@H](O)[C@H](CC(C)C)NC(=O)[C@H](Cc1c[nH]c2ccccc12)NC(=O)[C@H](Cc1c[nH]c2ccccc12)NC(=O)OC(C)(C)C` (Boc-WW[Sta]A[Sta]-OMe), at Renin [8], the IC50 came out at 1000 nM.
For `COC(=O)C[C@H](O)[C@H](CC(C)C)NC(=O)[C@H](C)NC(=O)C[C@H](O)[C@H](CC(C)C)NC(=O)[C@H](Cc1c[nH]cn1)NC(=O)[C@H](CC12CC3CC(CC(C3)C1)C2)NC(=O)OC(C)(C)C` (Boc-[Ala(1-Adamantyl)]H[Sta]A[Sta]-OMe), the IC50 against Renin [1] worked out at 250 nM; against Renin [5], 250 nM; on Renin [3] it was 650 nM; against Renin [4], 2200 nM.
Regarding `COC(=O)C[C@H](O)[C@H](CC(C)C)NC(=O)[C@H](C)NC(=O)C[C@H](O)[C@H](CC(C)C)NC(=O)[C@H](Cc1ccccc1)NC(=O)[C@H](Cc1ccccc1)N(C)C(=O)OC(C)(C)C` (Boc-[NMeF]F[Sta]A[Sta]-OMe), the IC50 at Renin [1] was above 10000 nM; against Renin [5], 15000 nM; against Renin [2] it was 15000 nM; at Renin [4] it was 17000 nM.
For `COC(=O)C[C@H](O)[C@H](CC(C)C)NC(=O)[C@H](C)NC(=O)C[C@H](O)[C@H](CC(C)C)NC(=O)[C@H](Cc1ccccc1)NC(=O)[C@@H](NC(=O)OC(C)(C)C)c1ccccc1` (Boc-[Phg]F[Sta]A[Sta]-OMe), the IC50 on Renin [1] was above 10000 nM.
The same measure, in the same setting: next, `COC(=O)C[C@H](O)[C@H](CC(C)C)NC(=O)[C@H](C)NC(=O)C[C@H](O)[C@H](CC(C)C)NC(=O)[C@H](Cc1ccccc1)NC(=O)[C@](C)(Cc1ccccc1)NC(=O)OC(C)(C)C` (Boc-[αMeF]F[Sta]A[Sta]-OMe): above 10000 nM; `COC(=O)C[C@H](O)[C@H](CC(C)C)NC(=O)[C@H](C)NC(=O)C[C@H](O)[C@H](CC(C)C)NC(=O)[C@@H]1CCCN1C(=O)[C@H](Cc1ccccc1)NC(=O)OCc1ccccc1` (Cbz-FP[Sta]A[Sta]-OMe): 10000 nM.
The same measure, in the same setting: the value for `COC(=O)C[C@H](O)[C@H](CC(C)C)NC(=O)[C@H](C)NC(=O)C[C@H](O)[C@H](CC(C)C)NC(=O)[C@H](Cc1c[nH]c2ccccc12)NC(=O)[C@H](Cc1ccccc1)NC(=O)OCc1ccccc1` (Cbz-FW[Sta]A[Sta]-OMe) was 1400 nM.
Turning to `COC(=O)C[C@H](O)[C@H](CC(C)C)NC(=O)[C@H](C)NC(=O)C[C@H](O)[C@H](CC(C)C)NC(=O)[C@@H](NC(=O)[C@H](Cc1c[nH]c2ccccc12)NC(=O)OCc1ccccc1)C(C)C` (Cbz-WV[Sta]A[Sta]-OMe), the IC50 amounted to 25 nM on Renin [7], 22 nM against Renin [8], 42 nM at Renin [10] and 150 nM at Renin [9].
Consider `CCCC[C@H](NC(=O)[C@@H](N)Cc1ccccc1)C(=O)N[C@@H](CC(C)C)[C@@H](O)CC(=O)N[C@@H](C)C(=O)N[C@@H](CC(C)C)[C@@H](O)CC(=O)OC` (H-F[Nle][Sta]A[Sta]-OMe), for which the midpoint of inhibition on Renin [1], the IC50, lay at 7700 nM.
With `COC(=O)C[C@H](O)[C@H](CC(C)C)NC(=O)[C@H](C)NC(=O)C[C@H](O)[C@H](CC(C)C)NC(=O)[C@H](Cc1ccccc1)NC(=O)[C@H](Cc1ccccc1)NC(=O)CC(C)C` (Isovaleryl-FF[Sta]A[Sta]-OMe), on Renin [1], the half-inhibitory concentration (IC50) came to 320 nM.
Same read-out and setting: the value for `COC(=O)C[C@H](O)[C@H](CC(C)C)NC(=O)[C@H](C)NC(=O)C[C@H](O)[C@H](CC(C)C)NC(=O)[C@H](CCCCN)NC(=O)[C@H](Cc1ccccc1)NC(=O)CC(C)C` (Isovaleryl-FK[Sta]A[Sta]-OMe) was above 10000 nM; that for `COC(=O)C[C@H](O)[C@H](CC(C)C)NC(=O)[C@H](C)NC(=O)C[C@H](O)[C@H](CC(C)C)NC(=O)[C@H](CC(C)C)NC(=O)[C@H](Cc1ccccc1)NC(=O)CC(C)C` (Isovaleryl-FL[Sta]A[Sta]-OMe) was 75 nM.
Still for that read-out and setting: next, `CCC[C@H](NC(=O)[C@H](Cc1ccccc1)NC(=O)OC)C(=O)N[C@@H](CC(C)C)[C@@H](O)CC(=O)N[C@@H](C)C(=O)N[C@@H](CC(C)C)[C@@H](O)CC(=O)OC` (Moc-F[Nva][Sta]A[Sta]-OMe): 260 nM.
Same read-out and setting: the value for `COC(=O)C[C@H](O)[C@H](CC(C)C)NC(=O)[C@H](C)NC(=O)C[C@H](O)[C@H](CC(C)C)NC(=O)[C@H](Cc1ccccc1)NC(=O)[C@H](Cc1ccccc1)NS(=O)(=O)CCNC(=O)OC(C)(C)C` (X1-FF[Sta]A[Sta]-OMe) was 180 nM.
